Laboratory results published in ChEMBL document CHEMBL4513216, “Probing the Open Global Health Chemical Diversity Library for Multistage-Active Starting Points for Next-Generation Antimalarials” (ACS Infect Dis, 2020).

Assay: Toxicity liver stage against HepG2, at 10uM
Assay type: cell-based
Set-up: test concentration 10 uM, cell line HepG2-A16-CD81EGFP
Settings: human, HepG2-A16-CD81EGFP cells; read-out: INHIBITION
Method in brief: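 Uninfected HepG2-A16-CD81EGFP cells, 3 × 10^3 per well, 1536-well, plated on prespotted compound at 10 μM final, parasite-free screening media added to match infected plates; puromycin 10 μM positive, DMSO 0.5% negative; run in parallel with 48 h PbLuc assay at 37 °C, 5% CO2; viability by CellTiter-Glo luminescence, normalized to controls.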

| Structure (SMILES) | cytotoxicity at 10 µM [%] |
| --- | --- |
| CNC(=O)NC(=O)CN(Cc1ccc(C#N)cc1)Cc1cccc(F)c1 | 5.51 |
| COc1ccsc1C(=O)Nc1cc(CN2CCOCC2)ccc1C | -0.0813 |
| Cc1ccc(N2CC[C@@H]3[C@@H]2CCN3Cc2ccsc2)nn1 | -106 |
| Cc1ncsc1C(=O)N1CCC(c2ccc3c(NC(C)C)n[nH]c3n2)C1 (centres undefined) | 4.42 |
| CS(=O)(=O)N[C@@H]1CCN(Cc2nccs2)[C@H]1Cc1ccncc1 | -2.48 |
| COc1ccsc1C(=O)N1CCCC(n2nc(C)nc2C)C1 (centres undefined) | -3.69 |
| CCC(C)NC(=O)c1snnc1-c1ccc(OC)cc1 (centres undefined) | 6.93 |
| CCCn1cnnc1CNC1CCCC1 | -2.27 |
| O=C(CN1CCc2cncnc2C1)NCCOc1ccccc1 | -6.78 |
| Cc1cc(C)cc(OCn2ccc(C(=O)O)n2)c1 | 6.06 |
| Cc1cc(C(=O)Nc2ccc(OCCN3CCN(C)CC3)cc2)[nH]n1 | -2.51 |
| CCN(CC)C(=O)N1CCN(C(=O)C2CCCc3[nH]ncc32)CC1 (centres undefined) | -2.3 |
| Cc1cc(F)c(S(=O)(=O)Nc2ccn(CCCC#N)n2)cc1F | 19.3 |
| CCCN1CCC(Cc2noc(-c3ncccc3C)n2)CC1 | 0.0119 |
| CC(=O)Nc1ccc(CN2CCc3[nH]cnc3C2c2ccc(C)o2)cc1 (centres undefined) | 4.93 |
| Cc1nc(C)n(CC2CCCN2c2ncnc3c2CCC3)n1 (centres undefined) | 8.03 |
| CC(=O)c1cn(CC(=O)N2CCC(O)(CO)CC2)c2ccccc12 | 1.13 |
| NC(=O)c1cnc2n1CCN(C(=O)c1cccc(Cn3cccn3)c1)C2 | 4.35 |
| O=C(Oc1ccccc1)N1CCC(CNS(=O)(=O)c2cccnc2)CC1 | 11.1 |
| CCS(=O)(=O)N1CCCC2(CCCN2Cc2cccc(Cl)c2)C1 (centres undefined) | -143 |
| O=C(C1CCCCC1)N1CCC2(COc3ncccc3S(=O)(=O)N2)C1 (centres undefined) | 11.3 |
| CC(C)C(=O)NCC(=O)N(C)C1CCCN(CCc2ccccc2)C1 (centres undefined) | -16.9 |

| Structure (SMILES) | cytotoxicity at 10 µM [%] |
| --- | --- |
| CCN(CC(=O)NCc1nc(C2CC2)no1)Cc1ccc(Cl)cc1 | -2.29 |
| CCn1ccnc1CN1CCN(CC(O)c2cccc(F)c2)CC1 (centres undefined) | 0.272 |
| COCCN1CCCC1c1nccnc1Nc1ncc(C)s1 (centres undefined) | -7.99 |
| COc1cccc(OCC2CCCN(C(=O)CCCn3cccn3)C2)c1 (centres undefined) | 8.12 |
| O=C(COc1ccc(Cl)cc1)Nc1cnc(N2CCOCC2)nc1 | -8.18 |
| CCCN(CCC)S(=O)(=O)c1cc(NC(C)=O)ccc1C | -148 |
| CCC(NC(=O)Cn1ccc(=O)n(C)c1=O)c1ccc(OC)cc1 (centres undefined) | 2.19 |
| CC(C)C1CN(C(=O)c2ccc(C(N)=O)cc2)CCS1 (centres undefined) | -4.03 |
| CN1CCOC(CNCC(=O)NCCc2ccc(F)cc2)C1 (centres undefined) | 1.38 |
| Cc1nc(C2CCCNC2)nc2c1CCCN2Cc1ccccn1 (centres undefined) | -2.76 |
| CCNC(=O)N1CC[C@H]2CC(=O)N(CCN3CCNC3=O)CC[C@H]2C1 | 2.22 |
| O=C(CN1CCOC(Cn2cccn2)C1)Nc1nncs1 (centres undefined) | 4.79 |
| CN(C)Cc1ccc(NC(=O)c2nccn3ccnc23)cc1 | -2.6 |
| CC(C)(C)C(=O)NCCn1ccc(-c2ccccn2)n1 | 6.47 |
| c1cc(CN2CCC(n3cc(CN4CCCC4)nn3)CC2)cs1 | -6.26 |
| CC(C)c1nnc(NC(=O)NCc2ccc(CO)c(F)c2)s1 | 6.54 |
| Cc1nc(CN2C[C@@H]3CN(C(=O)[C@H]4CCCO4)C[C@@H]3C2=O)cs1 | -81.5 |
| COc1cccc(-c2ccc3nc(C4CCN(C(C)=O)CC4)nn3c2)c1 | 9.84 |
| CC(C)CN1C(=O)CC[C@H]2CN(C(=O)Cn3ccccc3=O)CC[C@H]21 | -7.37 |
| CN1CCC(N2CCC(C(=O)N(C)C)CC2)CC1 | -1.82 |
| CCC(C)[C@H](N)c1nnc(SCC(=O)Nc2ccc(Br)cc2)o1 (some centres undefined) | -3.48 |
| Cc1nccn1C1CCCN(C(=O)CCNc2ncccn2)C1 (centres undefined) | -13.7 |

| Structure (SMILES) | cytotoxicity at 10 µM [%] |
| --- | --- |
| O=C(NCCN1CCCCC1)c1ccoc1 | -11.3 |
| Cn1ncc2c(N3CCN(C(N)=O)CC3)nc(C3CCCC3)nc21 | 18.2 |
| CC(=O)N1N=C(COc2ccc3c(c2)OCO3)OC1c1cccc(Cl)c1 (centres undefined) | -1.77 |
| COCc1nc2ncc3c(=O)n(-c4ccc(OC)cc4)ccc3n2n1 | 8.1 |
| CN1CCOC(C)(C(=O)Nc2nccs2)C1 (centres undefined) | 4.92 |
| O=C(NCC1CC1)C1=NOC2(CCN(S(=O)(=O)Cc3ccccc3)C2)C1 (centres undefined) | -2.1 |
| Cc1n[nH]c(C2CN(C(=O)c3cc(Cl)c[nH]3)CCO2)n1 (centres undefined) | 3.95 |
| Cc1nn(C)c2ncc(C(=O)N3CCNC(=O)C3)cc12 | -6.62 |
| CCN(Cc1nc2c(cnn2C)c(=O)[nH]1)c1cc(C)ccc1C | -11.3 |
| Cc1cccc(-c2c[nH]c(C3CCCN3C(=O)Cn3cc(C)cn3)n2)c1 (centres undefined) | 4.56 |
| O=C1[C@H]2CN(C3CCOCC3)C[C@H]2CN1Cc1cccc(F)c1 | -117 |
| COc1cc(S(=O)(=O)N2CCc3ccc(Cl)cc32)cc(C(=O)O)c1OC | -1.34 |
| CCc1cc(N(C)Cc2ncc[nH]2)nc(N2CCOCC2)n1 | -1.61 |
| CCN(C(=O)Cc1ccc(NCc2nccn2C)cc1)c1ccccc1 | -2.09 |
| O=C(Cc1cccnc1)N1CCC2(CCN(C3CCOC3)CC2)C1 (centres undefined) | 5.08 |
| O=C(CO)N1CCC2(CC1)CC(=O)N(Cc1cc(F)cc(F)c1)C2 | 9.92 |
| C=Cc1ccc(CN2CCCC3(CNC(=O)c4ccccc4O3)C2)cc1 (centres undefined) | -22.6 |
| O=C(c1cccc(F)c1)N1C[C@H]2CN(Cc3ccccn3)C[C@H]2C1 | -1.92 |
| c1cc(-c2ccc(CN3CCC4(CCNCC4)CC3)s2)[nH]n1 | -166 |
| O=C(O)C1CCN(C(=O)Cn2ccc3c(Cl)cccc32)CC1 | -3.91 |
| Cc1ccccc1CS(=O)(=O)CC(=O)N(C)Cc1ccccc1F | -0.969 |
| OC1CCN(Cc2c(C3CCCNC3)[nH]c3ncccc23)CC1 (centres undefined) | -0.542 |

| Structure (SMILES) | cytotoxicity at 10 µM [%] |
| --- | --- |
| Cc1nn(C)c(C)c1-c1ccc(=O)n(C(C)C(=O)NCc2ccco2)n1 (centres undefined) | 6.93 |
| COCCn1ccc(NCc2cc3cc(F)ccc3o2)n1 | -8.78 |
| C[S+]([O-])CCNC(=O)Nc1cc(F)ccc1-n1cccn1 (centres undefined) | -20.9 |
| Cc1ccc(CN2CCc3ncnc(-c4ccncc4)c3CC2)o1 | -1.19 |
| Cn1ccc(C(=O)N2C[C@@H]3CCN(c4cnccn4)C[C@@H]3C2)n1 | -106 |
| CCCc1cc(C(=O)N2C[C@H]3CCC[C@@]3(CO)C2)[nH]n1 | 10.4 |
| NS(=O)(=O)CCN1CCOC(c2ccc(Cl)cc2)C1 (centres undefined) | -0.317 |
| Cn1ccnc1CN1CCCCC1Cn1cccn1 (centres undefined) | 5.94 |
| CC(C)N1CCCC(C(=O)N2CCc3c(nc(CC4CC4)[nH]c3=O)C2)C1 (centres undefined) | -7.41 |
| Cc1nnc2n1CC(CNc1ncnc3ccccc13)CC2 (centres undefined) | -40 |
| Cc1noc(C)c1CN1CCC2(COCc3cnc(N(C)C)nc32)C1 (centres undefined) | 9.93 |
| CC(C)N1CCOC(CC(=O)N2CCCN(Cc3ccncc3)CC2)C1 (centres undefined) | -7.49 |
| CC(C)=CCN1CCC(c2nnc(CN3CCN(C)CC3)n2C)CC1 | -7.54 |
| O=C(O)c1c(-c2cccnc2)ncc2c1CCN(Cc1ccccn1)C2 | -1.43 |
| N#Cc1ccnc(N2CCN(CC(O)c3ccccc3)CC2)c1 (centres undefined) | 0.587 |
| CC(c1ncc(C(C)(C)C)o1)N1CCN(c2ccncc2)CC1 (centres undefined) | 18.5 |
| CC(C)CCN1CC2(CCN(C(=O)C3(C)CCCCO3)CC2)OC1=O (centres undefined) | -14.4 |
| COc1cccc(S(=O)(=O)NC(=O)c2c(C)noc2C(C)C)c1 | -6.83 |
| CSCCC(=O)N1CCN(CC(C)O)CC1 (centres undefined) | -5.64 |
| CC(C)CN1CCC2(CC1)C(=O)Nc1ccc(C(=O)N(C)C)cc12 | -1.18 |
| CCc1cc(NC2CCC(O)CC2)n2nc(C)c(C)c2n1 (centres undefined) | -6.86 |
| CCN1CCCC(CNC(=O)C2(c3cccc(Cl)c3)CC2)C1 (centres undefined) | -2.77 |

| Structure (SMILES) | cytotoxicity at 10 µM [%] |
| --- | --- |
| CSc1c[nH]nc1NS(=O)(=O)c1ccc(C)c(C)c1 | 1.79 |
| Cc1nccc(C2CN(Cc3cc[nH]n3)CCO2)n1 (centres undefined) | -6.92 |
| O=C(NCC(Cc1cccc(F)c1)N1CCCC1=O)c1cnccn1 (centres undefined) | -5.06 |
| CC(NC(=O)Cc1ccon1)c1ccc(OCC2CC2)c(F)c1 (centres undefined) | 5.47 |
| Cc1ncccc1C(=O)N1CCC2(CCc3ccccc3C(=O)N2)C1 (centres undefined) | 4.28 |
| CC(C)[C@H](NS(C)(=O)=O)C(=O)NCc1cc(-c2ccccc2)nn1C | -7.88 |
| O=C(NC1CCCN(c2ccc(OC(F)F)cc2)C1)c1c[nH]nn1 (centres undefined) | 24.8 |
| Cc1nn(-c2ccccc2)nc1C(=O)NCC(c1ccco1)N(C)C (centres undefined) | 6.51 |
| CC(Cn1ccnc1)NC(=O)NCc1ccc2c(c1)OCCO2 (centres undefined) | -18.6 |
| Cc1ccc(CNCC2CCc3nnc(C(C)C)n3C2)s1 (centres undefined) | -4.43 |
| COc1ccc2c(ccn2CC(=O)N2CCCC2c2cnn(C)c2)c1 (centres undefined) | 3.74 |
| Cc1cccc(-c2nnn3c2COC(CNC(=O)N2CCCC2)C3)c1 (centres undefined) | -94.5 |
| Cc1nc(COC[C@@H]2CC[C@H]3[C@H](CCN3c3ncccn3)O2)cs1 | 2.19 |
| Cc1ccc(F)c(S(=O)(=O)NCc2[nH]ncc2Br)c1 | 0.67 |
| CC(NCc1cccnc1)c1cc2c(cc1Br)OCCO2 (centres undefined) | 2.46 |
| COc1c(CNCCC(=O)NC2CCCCC2)c(C(C)C)nn1C | -10.4 |
| CN1[C@@H]2CC[C@H]1CN(c1cc(Sc3cccs3)nc(N)n1)CC2 | -8.02 |
| CCc1noc(C)c1C(=O)N1CCC(c2[nH]ncc2S(C)(=O)=O)C1 (centres undefined) | -6.94 |
| Cn1cnc2cc(C(=O)N3CCN(CCO)[C@@H]4CS(=O)(=O)C[C@@H]43)ccc21 | 2.74 |
| CSC(C)(C)CNC(=O)NCC[S+]([O-])c1ccccc1 (centres undefined) | 15.5 |
| Cc1ccccc1CNCc1cc(Cl)ccc1O | -5.9 |
